Some results are limits rather than exact numbers.

Assay type in all cases: functional, cell-based
Experiment [1] has as its system MCF7. The experiment can be described thus: Antiproliferative activity against human MCF7 cells assessed as cell growth inhibition after 48 hrs by XTT assay. The conditions noted are these: MCF7, 48 h. An outline of the steps:
(§1)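 NB4 grown in RPMI 1640 with 10% FBS and penicillin/streptomycin, A549 and MCF-7 in DMEM, all at 37 °C and 5% CO2. Cells seeded at 1.5∙10⁴ (NB4) or 1.0∙10⁴ (A549, MCF-7) per well. Adherent lines dosed 24 h after plating, NB4 shortly after. Triplicate concentrations from 0.1 to 100, DMSO control at 0.5% v/v. After 48 h exposure, XTT added for 2 h. A450 minus A690 read, GI50 reported with SE.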
(Tetrazolium assays rely on reduction of a dye to a coloured formazan, in cell work by metabolically active cells.)

A short description of experiment [2]: Antiproliferative activity against human NB4 cells assessed as cell growth inhibition after 48 hrs by XTT assay. The conditions noted are these: NB-4, 48 h. Summed up:
as §1

For experiment [3], the system named is A549. As to the kind of experiment: Antiproliferative activity against human A549 cells assessed as cell growth inhibition after 48 hrs by XTT assay. The conditions noted are these: A549, 48 h. An outline of the steps: as §1

What is called IC50 is the midpoint of a concentration-inhibition curve. `C=C(C(=O)c1ccc(OC)cc1OC)C(OC(C)=O)c1ccccc1[N+](=O)[O-]` (stereo not drawn): the IC50 was 70.1 µM in experiment [1], 8.8 µM in experiment [2] and greater than 100 µM in experiment [3].
For the compound `C=C(C(=O)c1ccc(OC)cc1)C(OC(=O)c1ccccc1)c1ccccc1Cl` (stereo not drawn), the IC50 in experiment [1] turned out to be 36 µM; in experiment [2], 8.5 µM; in experiment [3], 30.5 µM.
As for `COc1ccc(C(=O)/C(=C/c2ccc(Cl)cc2Cl)CN(C)C(=O)c2ccccc2)cc1`, the IC50 in experiment [1] came out at 39.7 µM; in experiment [2], 24 µM; in experiment [3] it was 32.4 µM.
On to `C=C(C(=O)c1ccc(OC)cc1)C(OC(C)=O)c1ccc([N+](=O)[O-])cc1` (stereo not drawn), for which the figures for the concentration for half-maximal inhibition (IC50) in experiment [1], in experiment [2] and in experiment [3] were 6.1 µM, 10.3 µM and 21.3 µM, respectively.
As for `C=C(C(=O)c1ccc(OC)cc1)C(O)c1ccc(Cl)cc1Cl` (stereo not drawn), the IC50 in experiment [1] is 9 µM; in experiment [2], 26.1 µM; in experiment [3], 70 µM.
On to `C=C(C(=O)c1ccc(OC)cc1)C(OC(C)=O)C1CCCCC1` (stereo not drawn), for which the IC50 is 14 µM in experiment [1], 10.5 µM in experiment [2] and greater than 100 µM in experiment [3].
With `COc1ccc(C(=O)/C(=C/C2CCCCC2)COC(C)=O)cc1`, the IC50 was found to be 24 µM in experiment [1], 23.3 µM in experiment [2] and 90 µM in experiment [3].
For `CC(=O)OC/C(=C/c1ccccc1F)C(=O)c1ccccc1`, the values for the IC50 in experiment [1], in experiment [2] and in experiment [3] were 39.8 µM, 8.3 µM and 20.3 µM, respectively.
Turning to `C=C(C/C(=C\c1ccc(OC(=O)c2ccccc2)cc1)C(=O)c1ccccc1)C(=O)c1ccccc1`, the 50% inhibitory concentration (IC50) was 61.6 µM in experiment [1], 8 µM in experiment [2] and 44.4 µM in experiment [3].
For `COc1ccc(C(=O)/C(=C/c2ccc(Cl)cc2)CC(C)OC(C)=O)cc1` (stereo not drawn), the IC50 in experiment [1] was greater than 100 µM; in experiment [2] it was 62 µM; in experiment [3] it was 73.2 µM.
For `C=C(C(=O)c1ccc(OC)cc1)C(OC(=O)c1ccccc1)c1ccccc1F` (stereo not drawn), in that order: 34.2 µM, 14.3 µM and 73.7 µM.
`COc1ccc(C(=O)/C(=C/c2ccc(C(F)(F)F)cc2)CC(C)C)cc1`: the results for the IC50 in experiment [1], in experiment [2] and in experiment [3] were greater than 100 µM, 12.6 µM and greater than 100 µM, respectively.
For `COc1ccc(C(=O)/C(=C/c2ccc(C(F)(F)F)cc2)CC2CCCCC2)cc1`, the IC50 in experiment [1] was greater than 100 µM; in experiment [2], 18.2 µM; in experiment [3], greater than 100 µM.
Take `COc1ccc(C(=O)/C(=C/c2ccc(Cl)cc2Cl)CC2CCCCC2)cc1`: the IC50 in experiment [1] is greater than 100 µM; in experiment [2] it was 48.9 µM; in experiment [3], greater than 100 µM.
On to `COc1ccc(C(=O)/C(=C/C2CCCCC2)CN(C)C(=O)c2ccccc2)cc1`, for which the figures for the half-inhibitory concentration (IC50) in experiment [1], in experiment [2] and in experiment [3] were 32.7 µM, 32.4 µM and 69.7 µM, respectively.
`C=C(C(=O)c1ccc(OC)cc1)C(OC(=O)c1ccccc1)c1c(F)c(F)c(F)c(F)c1F` (stereo not drawn): the IC50 in experiment [1] stood at 45.3 µM; in experiment [2], 12.9 µM; in experiment [3], 32.1 µM.
Take `COc1ccc(C(=O)/C(=C/c2ccc(Cl)cc2)CC(C)C)cc1`: the results for the IC50 in experiment [1], in experiment [2] and in experiment [3] were greater than 100 µM, 12.1 µM and greater than 100 µM, respectively.
Regarding `C=C(C(=O)c1ccc(OC)cc1)C(OC(=O)c1ccccc1)c1ccccc1[N+](=O)[O-]` (stereo not drawn), the IC50 was determined as 11.8 µM in experiment [1], 12.7 µM in experiment [2] and 45.5 µM in experiment [3].
For the compound `C=C(C(=O)c1ccc(OC)cc1)C(O)c1ccccc1F` (stereo not drawn), the IC50 was found to be 30.9 µM in experiment [1], 6.9 µM in experiment [2] and 15.7 µM in experiment [3].
For `C=C(C(=O)c1ccc(OC)cc1)C(OC(=O)c1ccccc1)c1ccc(Cl)cc1Cl` (stereo not drawn), the IC50 in experiment [1] amounted to 26.8 µM; in experiment [2], 9.7 µM; in experiment [3], 79.2 µM.
On the same counts, the results for `COc1ccc(C(=O)/C(=C/c2ccccc2Cl)CCOC(C)=O)cc1` are greater than 100 µM, 51.6 µM and greater than 100 µM.
On to `C=C(C(=O)c1ccc(OC)cc1)C(C)OC(=O)c1ccccc1` (stereo not drawn), for which the IC50 was 14.5 µM in experiment [1], 15.7 µM in experiment [2] and greater than 100 µM in experiment [3].
For `COc1ccc(C(=O)/C(=C/c2ccc(Cl)cc2)CCOC(C)=O)cc1`, in that order: greater than 100 µM, 36.3 µM and 86 µM.
For `CCC(/C=C(\CCOC(C)=O)C(=O)c1ccc(OC)cc1)CC`, in that order: greater than 100 µM, 91.1 µM and greater than 100 µM.
As to `C=C(C(=O)c1ccc(OC)cc1)C(OC(=O)c1ccccc1)C1CCCCC1` (stereo not drawn), the half-maximal inhibitory concentration (IC50) was 34.3 µM in experiment [1], 10 µM in experiment [2] and 62.1 µM in experiment [3].
As to `COc1ccc(C(=O)/C(=C/c2ccc(Cl)cc2Cl)CCOC(C)=O)cc1`, the IC50 in experiment [1] is 83.4 µM; in experiment [2], 34.8 µM; in experiment [3] it was 69.2 µM.
For the compound `CCC(/C=C(\COC(C)=O)C(=O)c1ccc(OC)cc1)CC`, the IC50 is 13.7 µM in experiment [1], 9.5 µM in experiment [2] and greater than 100 µM in experiment [3].
In the case of `COc1ccc(C(=O)/C(=C/C2CCCCC2)CCOC(C)=O)cc1`, the half-inhibitory concentration (IC50) in experiment [1], in experiment [2] and in experiment [3] was greater than 100 µM throughout.
Regarding `C=C(C/C(=C\c1ccc(C)cc1)C(=O)c1ccc(OC)cc1)C(=O)c1ccc(OC)cc1`, the 50% inhibitory concentration (IC50) in experiment [1] was 26.9 µM; in experiment [2], 11.4 µM; in experiment [3] it was 43.8 µM.
In the case of `C=C(C/C(=C\c1ccc(C)cc1)C(=O)c1ccccc1)C(=O)c1ccccc1`, the IC50 in experiment [1] was found to be 15.9 µM; in experiment [2] it was 7.6 µM; in experiment [3], 20.9 µM.
On to `COc1ccc(C(=O)/C(=C/c2c(F)c(F)c(F)c(F)c2F)CCOC(C)=O)cc1`, for which the IC50 in experiment [1] was greater than 100 µM; in experiment [2], 28.5 µM; in experiment [3] it was 58.1 µM.
Regarding `COc1ccc(C(=O)/C(=C/c2ccc(Cl)cc2Cl)CN2CCOCC2)cc1`, the IC50 in experiment [1] was 42.3 µM; in experiment [2], 8.5 µM; in experiment [3], greater than 100 µM.
Consider `COc1ccc(C(=O)/C(=C/C2CCCCC2)COC(=O)c2ccccc2)cc1`, for which the values for the IC50 in experiment [1], in experiment [2] and in experiment [3] were 13.7 µM, 10.2 µM and 36 µM, respectively.
For `C=C(C/C(=C\c1ccccc1)C(=O)c1ccc(OC)cc1)C(=O)c1ccc(OC)cc1`, the IC50 in experiment [1] worked out at 7.4 µM; in experiment [2] it was 7.4 µM; in experiment [3] it was 22.9 µM.
For `CC(=O)OC/C(=C/c1ccc(Cl)cc1Cl)C(=O)c1ccccc1`, the IC50 in experiment [1] amounted to 31.7 µM; in experiment [2], 12.6 µM; in experiment [3], 74.5 µM.
On to `COc1ccc(C(=O)/C(=C/c2ccccc2F)CCOC(C)=O)cc1`, for which the IC50 in experiment [1], in experiment [2] and in experiment [3] was greater than 100 µM in each case.
For `COc1ccc(C(=O)/C(=C/c2ccccc2F)COC(C)=O)cc1`, the IC50 amounted to 30 µM in experiment [1], 8.2 µM in experiment [2] and 22.5 µM in experiment [3].
`C=C(C(=O)c1ccc(OC)cc1)C(OC(C)=O)c1ccccc1F` (stereo not drawn): the half-maximal inhibitory concentration (IC50) in experiment [1] is 18 µM; in experiment [2], 9.5 µM; in experiment [3], 67.3 µM.
As to `C/C=C(\COC(=O)c1ccccc1)C(=O)c1ccc(OC)cc1`, the results for the IC50 in experiment [1], in experiment [2] and in experiment [3] were 29.8 µM, 16.2 µM and greater than 100 µM, respectively.
On the same counts, the results for `COc1ccc(C(=O)/C(=C\c2ccccc2Cl)COC(=O)c2ccccc2)cc1` are 36 µM, 20.1 µM and 52 µM.
Take `COc1ccc(C(=O)/C(=C/c2ccc([N+](=O)[O-])cc2)CN2CCOCC2)cc1`: the figures for the 50% inhibitory concentration (IC50) in experiment [1], in experiment [2] and in experiment [3] were 7 µM, 5.6 µM and 70.1 µM, respectively.
With `C=C(C(=O)c1ccc(OC)cc1)C(OC(=O)c1ccccc1)C(CC)CC` (stereo not drawn), the IC50 in experiment [1] was found to be 17.9 µM; in experiment [2], 13 µM; in experiment [3], 35.2 µM.
On the same counts, the results for `COc1ccc(C(=O)/C(=C/c2ccc(Cl)cc2Cl)CC(C)C)cc1` are greater than 100 µM, 14.6 µM and 80.3 µM.
With `C=C(C(=O)c1ccc(OC)cc1)C(OC(C)=O)C(CC)CC` (stereo not drawn), the IC50 in experiment [1] turned out to be 38.9 µM; in experiment [2], 11.8 µM; in experiment [3] it was 32.9 µM.
On the same counts, the results for `CCC(/C=C(\COC(=O)c1ccccc1)C(=O)c1ccc(OC)cc1)CC` are 28 µM, 26.8 µM and greater than 100 µM.
`COc1ccc(C(=O)/C(=C/C2CCCCC2)CC(C)OC(C)=O)cc1` (stereo not drawn): the figures for the half-maximal inhibitory concentration (IC50) in experiment [1], in experiment [2] and in experiment [3] were greater than 100 µM, 33.4 µM and 98 µM, respectively.
Regarding `COc1ccc(C(=O)/C(=C/c2ccc(Cl)cc2Cl)CC(C)OC(C)=O)cc1` (stereo not drawn), the IC50 was greater than 100 µM in experiment [1], 36.8 µM in experiment [2] and 40.3 µM in experiment [3].
For `COc1ccc(C(=O)/C(=C/c2ccc([N+](=O)[O-])cc2)CCOC(C)=O)cc1`, in that order: greater than 100 µM, greater than 100 µM and greater than 100 µM.
Take `C=C(C(=O)c1ccc(OC)cc1)C(OC(=O)c1ccccc1)c1ccc([N+](=O)[O-])cc1` (stereo not drawn): the IC50 in experiment [1] stood at 56.1 µM; in experiment [2] it was 13.2 µM; in experiment [3], 66.6 µM.
Turning to `COc1ccc(C(=O)/C(=C/c2c(F)c(F)c(F)c(F)c2F)CC(C)OC(C)=O)cc1` (stereo not drawn), the half-inhibitory concentration (IC50) in experiment [1] is greater than 100 µM; in experiment [2], 49 µM; in experiment [3], 91.7 µM.
As for `C=C(C(=O)c1ccc(OC)cc1)C(O)c1ccccc1Cl` (stereo not drawn), the figures for the IC50 in experiment [1], in experiment [2] and in experiment [3] were 29.6 µM, 8.1 µM and 28.5 µM, respectively.

Source of the values: ChEMBL document CHEMBL3421532, “Synthesis and antiproliferative activity of α-branched α,β-unsaturated ketones in human hematological and solid cancer cell lines” (Eur J Med Chem, 2015).
